Published values from different studies.
Protocols differ between the studies behind these lines.
Effect on: enzyme activity
Action: inhibitor
IGF1R: Insulin-like growth factor 1 receptor (IGF1R, Homo sapiens, UniProt P08069)
IGF1R phosphorylated: Insulin-like growth factor 1 receptor, phosphorylated (IGF1R, Homo sapiens, UniProt P08069)

CCCOc1ccc(OC)c(F)c1C(=O)c1ccc(C(=O)N[C@@H]2CNC[C@H]2NC(=O)c2ccc3[nH]ncc3c2)cc1 — remaining activity (IGF1R; 10 µM): 90%
CC(C)(C)c1nc(-c2cccc(NS(=O)(=O)c3c(F)cccc3F)c2F)c(-c2ccnc(N)n2)s1 — remaining activity (IGF1R; radiometric; 1 µM): 81%
O=C(Nc1cnn(-c2csc(C(=O)NC3COC3)c2)c1)Nc1c(F)cccc1Cl — remaining activity (IGF1R; 5 µM): 94.9%
Cc1cnc(NC2CCOCC2)nc1-n1cnc(C(=O)NC(CN)c2cc(F)cc(Cl)c2)c1 (stereo not shown) — remaining activity (IGF1R; radiometric; 1 µM): 103%
Cc1sc(C(=O)NC2COC2)cc1-n1cc(NC(=O)Nc2c(F)cccc2Cl)cn1 — remaining activity (IGF1R; 10 µM): 102%
CC(C)(O)[C@H]1CC[C@H](Nc2ccc3ncc(-c4cccc(C(F)(F)F)c4)n3n2)CC1 — remaining activity (IGF1R; 1 µM): 99.2%
COc1cc(Nc2cnc(C#N)c(O[C@H](C)CN(C)C)n2)ncc1-c1cnn(C)c1 — remaining activity (IGF1R; radiometric; 1 µM): 100%
CC(C)(C)C(=O)c1sc(NC2CCCCC2)nc1N — remaining activity (IGF1R; 10 µM): 118%
CCN(CC)c1ccc(C2=NNC(=O)CC2C)cc1[N+](=O)[O-] (stereo not shown) — remaining activity (IGF1R phosphorylated; 10 µM): 102%
Cc1[nH]c(/C=C2\C(=O)Nc3ccc(F)cc32)c(C)c1C(=O)N[C@H]1CCN(C(=O)N(C)C)C1 — remaining activity (IGF1R; 0.1 µM): 115%
Cc1ccc(NC(=O)c2ccc(C)c(C(F)(F)F)c2)cc1C#Cc1nn(C2CCC(O)CC2)c2ncnc(N)c12 (stereo not shown) — remaining activity (IGF1R phosphorylated; 10 µM): 91%
FC(F)c1nc2ccccc2n1-c1nc(N2CCOCC2)nc(N2CCOCC2)n1 — remaining activity (IGF1R; 10 µM): 87%
CCN(CC)CCNC(=O)c1c(C)[nH]c(/C=C2\C(=O)Nc3ccc(F)cc32)c1C — remaining activity (IGF1R; 0.1 µM): 75%
